Assay type in all cases: functional, cell-based
A short description of assay [1]: Cytotoxicity against human […] cells by MTT assay. The method in brief: (§1)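 Cells grown in RPMI-1640 with 10% (v/v) fetal calf serum, 100 μg ml⁻¹ penicillin and 100 μg ml⁻¹ streptomycin at 37 °C, humidified 5% CO₂, in 96-well cultures. Compounds from DMSO stocks; final DMSO 2% (v/v) or lower. MTT staining read as optical density. IC50 is the concentration reducing OD by 50% vs untreated cells. Mean ± SD of at least five independent determinations. Top concentration 300 μM.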
(In general: Tetrazolium dyes change colour on reduction, which living cells bring about.)

The subject of a further assay is A-375. Nature of the assay: Cytotoxicity against human A375 cells by MTT assay. The method in brief: as §1
The next assay deals with KB. Nature of the assay: Cytotoxicity against human KB cells by MTT assay. The method in brief:
as §1

The test system of a further assay is OS-RC-2. Nature of the assay: Cytotoxicity against human OS-RC2 cells by MTT assay. The method in brief: as §1
The test system of another assay is 769-P. Put plainly: Cytotoxicity against human 769-P cells by MTT assay. The method in brief:
as §1

Another assay has as its system 786-0. Nature of the assay: Cytotoxicity against human 786-0 cells by MTT assay. The method in brief:
as §1

The test system of another assay is MCF7. Put plainly: Cytotoxicity against human MCF7 cells by MTT assay. The method in brief:
as §1

The test system of a further assay is HT-29. Put plainly: Cytotoxicity against human HT-29 cells by MTT assay. The method in brief:
as §1

Another assay relates to CWR22R. Nature of the assay: Cytotoxicity against human 22Rv1 cells by MTT assay. The method in brief:
as §1

The next assay deals with HepG2. Nature of the assay: Cytotoxicity against human HepG2 cells by MTT assay. The method in brief:
as §1

One may read the IC50 as the concentration at which inhibition is half-maximal.

On to `NCCNC(=O)c1nccc2c1[nH]c1ccccc12`, for which the IC50 came out at 77.7 µM in assay [1]; 65.3 µM in the assay with A-375; 118 µM with KB; 63.9 µM in the assay with OS-RC-2; 124 µM with 769-P; 86.1 µM in the assay on 786-0. Moreover, the half-inhibitory concentration (IC50) amounted to 80.4 µM with MCF7, 55.6 µM in the assay with HT-29, 124 µM in the assay on CWR22R and 122 µM with HepG2.
As to `NCCNc1nccc2c1[nH]c1ccccc12`, the IC50 in assay [1] was 36 µM; in the assay on A-375, 33.4 µM; in the assay with KB, 25.4 µM; with OS-RC-2 it was 40 µM; in the assay on 769-P, 31.5 µM; in the assay with 786-0 it was 31.9 µM. For the same compound, the IC50 in the assay on MCF7 stood at 87.2 µM; with HT-29, 33.4 µM; with CWR22R, 41.3 µM; in the assay with HepG2, 30.6 µM.
As for `CCCCn1c2ccccc2c2ccnc(Br)c21`, the IC50 was above 300 µM in [1]; above 300 µM in the assay with A-375; above 300 µM with KB; 136 µM in the assay on OS-RC-2; above 300 µM in the assay with 769-P; above 300 µM in the assay with 786-0. For the same compound, the IC50 with MCF7 is 256 µM; in the assay with HT-29, 186 µM; with CWR22R it was 236 µM; in the assay on HepG2, above 300 µM.
For `Fc1c(F)c(F)c(Cn2c3ccccc3c3ccnc(Br)c32)c(F)c1F`, the IC50 (in [1]; in the assay with A-375; in the assay on KB; in the assay with OS-RC-2; with 769-P; in the assay with 786-0) was above 300 µM in each case. Besides, the IC50 in the assay with MCF7, in the assay on HT-29, with CWR22R and in the assay with HepG2 was above 300 µM each time.
With `Brc1nccc2c3ccccc3n(CCCc3ccccc3)c12`, the IC50 in [1] is above 300 µM; with A-375, above 300 µM; in the assay on KB, above 300 µM; with OS-RC-2, 93.9 µM; in the assay on 769-P, 123 µM; in the assay on 786-0 it was above 300 µM. The IC50 in the assay with MCF7 is above 300 µM; in the assay with HT-29, 86.6 µM; with CWR22R it was 88 µM; in the assay on HepG2, above 300 µM.
Take `CCCCn1c2ccccc2c2ccnc(NCCN)c21`: the IC50 in [1] is 25.3 µM; with A-375, 22.8 µM; with KB, 20.5 µM; with OS-RC-2, 9.3 µM; with 769-P, 68.7 µM; in the assay on 786-0 it was 18.9 µM. For the same compound, the IC50 came to 33.6 µM in the assay on MCF7, 13.3 µM with HT-29, 14.2 µM with CWR22R and 6.6 µM in the assay on HepG2.
Regarding `NCCNc1nccc2c3ccccc3n(Cc3ccc(F)cc3)c12`, the IC50 was 9.7 µM in assay [1]; 15.6 µM in the assay on A-375; 19.1 µM in the assay on KB; 16.3 µM in the assay with OS-RC-2; 1.8 µM with 769-P; 18.8 µM with 786-0. Also, the IC50 was 21.4 µM in the assay with MCF7, 9.1 µM in the assay with HT-29, 17.9 µM with CWR22R and 4.4 µM in the assay with HepG2.
Regarding `NCCNc1nccc2c3ccccc3n(Cc3c(F)c(F)c(F)c(F)c3F)c12`, the IC50 in [1] came to 11.9 µM; in the assay on A-375, 12 µM; with KB, 11.8 µM; with OS-RC-2, 12 µM; with 769-P, 10.4 µM; in the assay on 786-0 it was 5.8 µM. The IC50 with MCF7 was 15.1 µM; in the assay on HT-29 it was 9.9 µM; with CWR22R it was 12.5 µM; in the assay with HepG2 it was 12.8 µM.
Regarding `NCCNc1nccc2c3ccccc3n(CCCc3ccccc3)c12`, the IC50 came to 9.6 µM in [1]; 7.3 µM with A-375; 4.9 µM in the assay with KB; 4.6 µM in the assay with OS-RC-2; 11.1 µM with 769-P; 6.9 µM in the assay on 786-0. Further, the IC50 was found to be 9.3 µM with MCF7, 5.6 µM in the assay on HT-29, 8.6 µM in the assay with CWR22R and 13.3 µM with HepG2.
As for `NCCCCNc1nccc2c3ccccc3n(CCCc3ccccc3)c12`, the IC50 was 8 µM in [1]; 9.5 µM in the assay on A-375; 11.3 µM with KB; 4.2 µM in the assay with OS-RC-2; 2.2 µM with 769-P; 2.7 µM in the assay on 786-0. Moreover, the concentration for half-maximal inhibition (IC50) in the assay with MCF7 was determined as 12.8 µM; in the assay with HT-29, 17.5 µM; with CWR22R, 2.9 µM; with HepG2 it was 4 µM.
Turning to `NCCCCCCNc1nccc2c3ccccc3n(CCCc3ccccc3)c12`, the IC50 in assay [1] came out at 12.4 µM; with A-375, 16.3 µM; in the assay on KB it was 13 µM; in the assay on OS-RC-2, 8.4 µM; with 769-P, 13.6 µM; in the assay on 786-0, 11.3 µM. The IC50 in the assay on MCF7 came to 17.9 µM; in the assay on HT-29, 21.5 µM; with CWR22R it was 11.5 µM; in the assay with HepG2, 12.1 µM.
With `NCCCCCCNC(=O)c1nccc2c1[nH]c1ccccc12`, the IC50 in assay [1] turned out to be 109 µM; in the assay on A-375 it was 37.7 µM; in the assay with KB it was 86.9 µM; with OS-RC-2 it was 58.5 µM; in the assay on 769-P it was 75.3 µM; in the assay with 786-0, 72.7 µM. Besides, the IC50 with MCF7 was found to be 46.8 µM; in the assay on HT-29, 73.2 µM; in the assay on CWR22R it was 33.6 µM; in the assay on HepG2, 85.5 µM.
With `CCN(CC)CCCNC(=O)c1nccc2c1[nH]c1ccccc12`, the concentration for half-maximal inhibition (IC50) is 174 µM in assay [1]; 107 µM in the assay on A-375; 62.3 µM with KB; 93.9 µM in the assay with OS-RC-2; 54 µM with 769-P; 111 µM in the assay on 786-0. In addition, the IC50 is 164 µM in the assay on MCF7, 61.2 µM in the assay with HT-29, 46.2 µM in the assay on CWR22R and 243 µM with HepG2.
`CC[N+](C)(CC)CCCNC(=O)c1nccc2c1[nH]c1ccccc12`: the IC50 (in [1]; in the assay with A-375; in the assay on KB; in the assay on OS-RC-2; in the assay on 769-P; in the assay with 786-0) was above 300 µM throughout. The IC50 with MCF7, in the assay on HT-29, in the assay with CWR22R and in the assay with HepG2 was above 300 µM throughout.
As for `CC[N+](CC)(CCCNC(=O)c1nccc2c1[nH]c1ccccc12)Cc1ccccc1`, the IC50 is above 300 µM in assay [1]; above 300 µM with A-375; above 300 µM in the assay on KB; above 300 µM in the assay on OS-RC-2; 101 µM with 769-P; 137 µM in the assay on 786-0. Moreover, the 50% inhibitory concentration (IC50) in the assay with MCF7 was 51.1 µM; in the assay on HT-29, above 300 µM; with CWR22R, 71.4 µM; with HepG2, above 300 µM.
Consider `NCCNC(=O)c1nccc2c3ccccc3n(CCCc3ccccc3)c12`, for which the IC50 was 20 µM in assay [1]; 13.7 µM in the assay with A-375; 9.9 µM with KB; 15.7 µM in the assay with OS-RC-2; 32.5 µM in the assay with 769-P; 11.8 µM in the assay with 786-0. In addition, the IC50 with MCF7 came to 22.3 µM; in the assay with HT-29, 17.9 µM; with CWR22R, 10.8 µM; in the assay with HepG2, 15.9 µM.
With `CCN(CC)CCCNC(=O)c1nccc2c3ccccc3n(CCCc3ccccc3)c12`, the IC50 turned out to be 22.3 µM in assay [1]; 33.8 µM in the assay on A-375; 14 µM in the assay on KB; 36.9 µM with OS-RC-2; 61 µM in the assay on 769-P; 31.4 µM in the assay on 786-0. For the same compound, the concentration for half-maximal inhibition (IC50) in the assay with MCF7 was determined as 31.4 µM; with HT-29, 53.4 µM; in the assay on CWR22R it was 26.9 µM; in the assay on HepG2, 22.1 µM.
With `Fc1ccc(Cn2c3ccccc3c3ccnc(Br)c32)cc1`, the IC50 in assay [1] is above 300 µM; in the assay on A-375, above 300 µM; with KB, above 300 µM; in the assay on OS-RC-2, above 300 µM; in the assay on 769-P, 252 µM; in the assay with 786-0 it was above 300 µM. Further, the IC50 was above 300 µM in the assay with MCF7, 245 µM with HT-29, above 300 µM in the assay on CWR22R and above 300 µM in the assay with HepG2.
On to `OCCNc1[nH]ccc2c3ccccc3nc1-2`, for which the IC50 in [1] was above 300 µM; in the assay on A-375 it was above 300 µM; in the assay on KB, above 300 µM; with OS-RC-2, 220 µM; with 769-P, 272 µM; in the assay with 786-0, above 300 µM. Further, the IC50 was above 300 µM in the assay on MCF7, above 300 µM in the assay with HT-29, 136 µM in the assay with CWR22R and 130 µM in the assay on HepG2.

The values are drawn from ChEMBL document CHEMBL1275322, “Synthesis and cytotoxic evaluation of 1-carboxamide and 1-amino side chain substituted β-carbolines” (Eur J Med Chem, 2010).
